# KCNQ1 inh: human KCNQ1 channel inhibition | P51787 | B-score at 10 µM | 1.3% of 310,000 active | CHO-K1 KCNQ1, FluxOR thallium flux fluorescence; hits give high values;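 active = compounds whose thallium flux B-score, printed positive for inhibition, exceeds three library SD while starting fluorescence stays within three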;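 note: channel opened by potassium depolarization with thallium stimulus after 20 min compound exposure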
# KCNQ1 act: human KCNQ1 channel potentiation or activation; 0.35% of 310,000 active; AID 2648; P51787; CHO-K1 KCNQ1, thallium flux FluxOR fluorescence; hits give high values; B-score at 10 µM;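 active = fluorescence ratio B-score, a plate-corrected score, at least three library SD, with initial intensity B-score within 5 SD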
#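 Doses: Single concentration per compound, DMSO matched to controls | Test system: KCNQ1-transfected CHO-K1 cells | Timing: 90 min dye loading and 20 min compound exposure, both at room temperature | Measured by: Kinetic FluxOR thallium fluorescence, 10-s 1-Hz baseline, 110-s post-stimulus read | Medium: Assay buffer with matched DMSO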
# KCNK9 block: human KCNK9 channel inhibition. Q9NPC2. B-score at 10 µM. 1.2% of 310,000 active. AID 488922. HEK293 KCNK9, FluxOR thallium flux fluorescence; hits give low values;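 active = ratio B-score over 3 SD below the library mean, with starting fluorescence within 5 SD of its mean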;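 note: negative B-score means less thallium flux so channel inhibition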
# hERG rescue: hERG (human) protection from proarrhythmic block; CHO-hERG, FluxOR thallium flux, dofetilide IC70 present; 0.51% of 310,000 active; Q12809; activation (rescue from dofetilide block), less the hit threshold, % at 10 µM;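 active = activation above the mean of controls blocked by dofetilide plus 5 SD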;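 note: thallium influx through hERG after potassium depolarization seen as dye fluorescence rise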
# KCNK3 inh: human KCNK3 channel inhibition, primary screen; O14649; CHO-KCNK3 thallium flux, FluxOR fluorescence; hits give low values; B-score at 10 µM; 0.84% of 340,000 active;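 active = B-score under library mean minus 4 SD, starting fluorescence ratio at most library mean plus 5 SD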;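 note: more negative B-score means stronger inhibition of thallium flux through KCNK3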
# Kir21 inh: inhibitors of mouse Kir2.1 inward-rectifier potassium channel. HEK293-Kir2.1, FluxOR thallium flux fluorescence; hits give low values. B-score at 10 µM. 0.85% of 310,000 active;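 active = fluorescence ratio B-score at or below minus 3 SD of library scores, with starting-brightness B-score within 2 SD, cut at about -4.2 in these data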;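 note: channel flux triggered by added potassium and thallium sulfate stimulus; B-score of peak minus minimum fluorescence over baseline after thallium stimulus; more negative B-score means stronger Kir2.1 block with less thallium influx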
# Target sequence (P35561 whole entry, looked up): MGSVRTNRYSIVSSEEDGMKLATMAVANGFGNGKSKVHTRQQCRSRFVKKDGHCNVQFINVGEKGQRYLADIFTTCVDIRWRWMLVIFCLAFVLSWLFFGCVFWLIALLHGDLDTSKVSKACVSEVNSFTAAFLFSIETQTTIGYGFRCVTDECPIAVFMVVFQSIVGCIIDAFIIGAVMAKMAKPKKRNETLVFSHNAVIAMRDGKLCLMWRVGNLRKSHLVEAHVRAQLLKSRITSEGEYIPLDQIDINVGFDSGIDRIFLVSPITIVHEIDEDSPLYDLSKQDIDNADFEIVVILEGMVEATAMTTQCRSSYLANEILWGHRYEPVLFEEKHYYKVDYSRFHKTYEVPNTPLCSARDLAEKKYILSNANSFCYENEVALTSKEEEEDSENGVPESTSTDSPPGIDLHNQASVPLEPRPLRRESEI
# KCNK3 confirm: human KCNK3 channel inhibition, confirmation assay. shares compounds with KCNK3 inh. CHO-KCNK3 thallium flux, FluxOR fluorescence; 0% buffer, 100% carvedilol maximal block. ratio percent of control, % at 10 µM. 99% of 2,400 active;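 active = ratio percent of control, averaged over triplicates, above buffer control mean plus 5 SD, cut at about 64% in these data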;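 note: ratio is the fluorescence rise from min to max over baseline after thallium stimulus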
# KCNK3 uninduced: KCNK3 inhibitor counter-screen hit in non-induced cells; shares compounds with KCNK3 inh; non-induced KCNK3 parental cells, FluxOR thallium flux; hits give low values; thallium flux ratio (lower = more inhibition) at 10 µM; 40% of 2,400 active; AID 651747;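 active = thallium flux ratio, averaged over three wells, more than 5 SD below the buffer control mean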;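 note: host cells are CHO cells without KCNK3 induction; ratio is peak minus trough fluorescence over baseline then normalized to buffer controls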
# Active calls of the source: *; i = inactive; . = no result shown. In the library only some 3.7% were active in any assay of this set; here they are far more common.
SMILES,KCNQ1 inh,KCNQ1 act,KCNK9 block,hERG rescue,KCNK3 inh,Kir21 inh,KCNK3 confirm,KCNK3 uninduced
O=C(c1ccc(Cl)s1)N1CCN(S(=O)(=O)c2ccc(Cl)cc2)CC1,.,.,.,.,i,.,.,.
Cc1cccc(N2CC(C(=O)Nc3nnc(SCC(=O)NCC4CCCO4)s3)CC2=O)c1 (stereo not drawn),i,i,i,-7,i,-0.26,.,.
COc1ccc(OC)c(-c2csc(NC(=O)Cc3ccccc3)n2)c1,i,i,i,-8,-9.4*,2.5,125*,0.15*
Clc1ccccc1/C=C/C=N/Nc1nc(N2CCOCC2)nc(N2CCOCC2)n1,i,i,i,-19,-10*,-0.47,94*,i
NC(=O)NCCN1CCN(c2ncc(C(F)(F)F)cc2Cl)CC1,i,i,i,-2,i,-1.5,.,.
O=C(CSc1nccc(-c2cccs2)n1)Nc1cccc(Cl)c1,i,i,i,-5,i,-0.62,.,.
Cn1c2ccccc2c2cc(/C=C(\NC(=O)c3ccccc3)C(=O)O)ccc21,i,i,i,-4,i,2,.,.
O=C(Nc1ccc2c(c1)N(S(=O)(=O)c1cccs1)CCC2)c1c(F)cccc1F,i,i,i,-14,-8.7*,0.95,101*,i
O=C(Cc1cccs1)NNC(=S)NCc1ccc(Cl)cc1,i,i,-7.7*,-6,-11*,-2.4,77*,i
CCN(Cc1ccccc1)C(=O)c1cc2c(OC)c(OC)c(OC)cc2[nH]1,i,i,i,-6,i,-0.17,.,.
Cc1cccc(NC(=S)N(CCN2CCOCC2)Cc2cc3cc4c(cc3[nH]c2=O)OCCO4)c1,i,i,i,-15,-12*,-1.5,91*,i
COc1ccc(C2=NO[C@@](CC(=O)O)(C(=O)Nc3ccc4c(c3)OCCO4)C2)cc1,i,i,i,0,i,0.1,.,.
CC/C(=C\c1oc2cc3ccccc3cc2[n+]1CC)Nc1ccccc1,9*,i,i,-27,-10*,-3.1,127*,0.14*
Cc1cccc(CSCCNC(=O)COc2ccc(Cl)cc2)c1,i,i,i,-6,i,0.66,.,.
N#CC1=C2N=C(N)c3ccccc3N2C2=C(C(=O)CCC2)C1c1ccccc1F (stereo not drawn),i,i,i,-10,i,0.95,.,.
CC(Oc1ccc(F)cc1)C(=O)Nc1cc(S(=O)(=O)N2CCCCC2)ccc1N1CCOCC1 (stereo not drawn),i,i,i,-10,i,1.4,.,.
COc1ccc(C(=O)NNC(=O)Nc2ccc(Cl)cc2)cc1,i,i,i,-9,i,-0.01,.,.
CCC1CCCCN1S(=O)(=O)c1ccc(NC(=O)c2ccncc2)cc1 (stereo not drawn),i,i,i,-6,-10*,0.18,121*,i
Cc1cc2oc(C(=O)N(Cc3ccccc3)C3CCS(=O)(=O)C3)c(C)c2cc1C (stereo not drawn),i,i,i,-14,-11*,-1.6,92*,i
COc1ccccc1C(=O)Nc1cccc(NC(=O)c2ccccc2OC)n1,i,i,i,-8,-11*,0.37,113*,i
O=C1/C(=C/c2ccc(Br)cc2)Oc2cc(O)ccc21,6*,i,i,-2,-12*,-1.1,119*,0.13*
COc1ccc(C2c3ccc(O)cc3Oc3ncn(Cc4ccccc4)c(=N)c32)cc1OC (stereo not drawn),i,i,i,-14,-8.9*,0.27,75*,i
COc1ccc(N(CC(=O)N2CCN(c3ccccc3)CC2)S(=O)(=O)c2ccc(C)cc2)cc1,i,i,i,-9,i,-0.3,.,.
O=C(Nc1cccc(NC(=O)c2ccccc2)n1)c1ccccc1,i,i,i,-5,-10*,1.3,97*,i
Cc1noc(C)c1COc1ccccc1C(=O)NC(C)c1ccc(F)cc1 (stereo not drawn),.,.,.,.,i,.,.,.
SMILES,KCNQ1 inh,KCNQ1 act,KCNK9 block,hERG rescue,KCNK3 inh,Kir21 inh,KCNK3 confirm,KCNK3 uninduced
COc1ccc(/C=C/C(=O)OCc2cccc([N+](=O)[O-])c2)cc1,i,i,i,-24,-9.6*,-1.3,95*,0.14*
CC(=O)N(C1=C(Cl)C(=O)c2ccccc2C1=O)C1CCCCC1,i,i,-6.9*,-38,-12*,-2.8,140*,0.087*
Cc1cc(NC(=O)c2ccc(Cn3nc(C)c(Br)c3C)o2)no1,i,i,i,0,i,0.14,.,.
CCN(CC)S(=O)(=O)c1ccc(=O)[nH]c1,i,i,i,0,i,-1.8,.,.
COc1ccc(OCC(O)CN2CCc3ccccc3C2)cc1 (stereo not drawn),i,i,i,-2,i,2.3,.,.
Cc1ccc(N(C)S(=O)(=O)c2cc(-c3cnc(C4CC4)o3)ccc2C)cc1,i,i,i,-12,-11*,-0.16,145*,i
COCCCN(C(=O)CCOc1ccccc1C)c1c(N)n(Cc2ccccc2)c(=O)[nH]c1=O,i,i,i,-21,i,0.02,.,.
CN(C)S(=O)(=O)c1ccc(C(=O)NCc2ccco2)cc1,i,i,i,-4,-9.2*,0.51,72*,i
Cc1cc(C)c2nc(-c3cccnc3)cc(C(=O)NC(C)c3cnn(C)c3C)c2c1 (stereo not drawn),i,i,i,-18,-9.2*,-2.6,111*,0.16*
COCCN(CCOC)S(=O)(=O)c1ccc(C(=O)Nc2ccc(S(=O)(=O)Nc3nccc(C)n3)cc2)cc1,i,i,i,-1,-8.9*,1.2,70*,i
O=C(COC(=O)c1ccccn1)c1ccc([N+](=O)[O-])cc1,i,i,i,-4,i,1.9,.,.
CCc1nnc(NC(=O)c2ccc(F)c(S(=O)(=O)N3CCCCC3)c2)s1,i,i,i,-6,i,0.54,.,.
O=[N+]([O-])c1ccc(/C=C/c2ccc3cccc([N+](=O)[O-])c3n2)cc1,i,i,i,-4,i,0.51,.,.
Cc1cc(Cl)c(C(=O)Nc2cccc(C(F)(F)F)c2)c(C)n1,i,i,i,-5,i,1.9,.,.
CCOC(=O)c1c(CSc2ccc(CC)cc2)oc2ccc(O)c(CN(C)C)c12,8*,i,-7.4*,-27,-9.1*,-16*,120*,0.16*
Cc1ccc(/C=C/c2nnc(-c3cccs3)o2)cc1,i,i,i,-14,-8.8*,0.39,84*,i

# From PubChem BioAssay
